Measured values reported in ChEMBL document CHEMBL1123555, “1,2-Bis(sulfonyl)hydrazines. 3. Effects of structural modification on antineoplastic activity” (1987).

organism: Mus musculus; experiment: Antitumor activity against L1210 leukemia cells in mice calculated as average change in body weight from onset to termination of therapy; format: functional
How it was run: (§1)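 Tumor-bearing mice in groups of five, dosed i.p. daily for 6 days from 24 h post-implantation with suspensions in Tween 80/isotonic saline at 10-150 mg/kg per day; vehicle controls run alongside. Mice weighed during the experiment. Average percent body-weight change from onset to termination of therapy was taken as the toxicity index, reported at the optimal-survival dose.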

Compound	Weight change
CN(NS(=O)(=O)c1ccc2ccccc2c1)S(=O)(=O)Cc1ccccc1	10.3%
Cc1ccc(S(=O)(=O)NN(C)S(=O)(=O)c2ccccc2)cc1	10.7%
CN(NS(=O)(=O)c1ccc(Cl)cc1)S(=O)(=O)Cc1ccccc1	10.2%
Cc1ccc(S(=O)(=O)NN(C)S(=O)(=O)c2ccc(C)cc2)cc1	3.7%
Cc1ccc(S(=O)(=O)NN(C)S(=O)(=O)c2ccc(Cl)cc2)cc1	5.5%
COc1ccc(S(=O)(=O)N(C)NS(C)(=O)=O)cc1	-6.4%
CCS(=O)(=O)NN(C)S(=O)(=O)c1ccc(OC)cc1	-8.7%
Cc1ccc(S(=O)(=O)NN(C)S(=O)(=O)Cc2ccccc2)cc1	0.3%
CCS(=O)(=O)NN(C)S(=O)(=O)c1ccc(C)cc1	-2.6%
Cc1ccc(S(=O)(=O)NN(C)S(=O)(=O)c2ccc3ccccc3c2)cc1	8.6%
CN(NS(=O)(=O)c1ccc2ccccc2c1)S(=O)(=O)c1ccc(Cl)cc1	9%
COc1ccc(S(=O)(=O)N(C)NS(=O)(=O)c2ccc(C)cc2)cc1	9.8%
Cc1ccc(S(=O)(=O)N(C)NS(=O)(=O)c2ccccc2)cc1	2%
COc1ccc(S(=O)(=O)N(C)NS(=O)(=O)c2ccccc2)cc1	-3.9%
CN(NS(=O)(=O)c1ccc(Cl)cc1)S(=O)(=O)c1ccc(Cl)cc1	1.3%
COc1ccc(S(=O)(=O)NN(C)S(=O)(=O)c2ccccc2)cc1	4.5%
CN(NS(=O)(=O)c1ccccc1)S(=O)(=O)Cc1ccccc1	-3.1%
Cc1ccc(S(=O)(=O)N(C)NS(C)(=O)=O)cc1	-7.9%
CN(NS(=O)(=O)c1ccc(Cl)cc1)S(=O)(=O)c1ccccc1	14.6%
CN(NS(=O)(=O)c1ccccc1)S(=O)(=O)c1ccc2ccccc2c1	1.8%

organism: Mus musculus; experiment: Antitumor activity against L1210 leukemia cells in mice (activity expressed as average survival time of treated/control animals x 100); format: functional
How it was run: (§2)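 Compound given ip as a fine suspension (homogenized in drops of 20% aqueous Tween 80, made to volume with isotonic saline) at 10-150 mg/kg per day, once daily for 6 consecutive days starting 24 h after implantation. Vehicle-injected tumor-bearing controls were included. Read-out was survival time; body-weight change over therapy was the toxicity indicator.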

Compound	T/C
CCS(=O)(=O)NN(C)S(=O)(=O)c1ccc(OC)cc1	149%
Cc1ccc(S(=O)(=O)NN(C)S(=O)(=O)Cc2ccccc2)cc1	126%
CCS(=O)(=O)NN(C)S(=O)(=O)c1ccc(C)cc1	162%
Cc1ccc(S(=O)(=O)NN(C)S(=O)(=O)c2ccc3ccccc3c2)cc1	120%
COc1ccc(S(=O)(=O)N(C)NS(=O)(=O)c2ccccc2)cc1	142%

system: not listed separately; experiment: Antitumor activity against mouse B16 melanoma cells, calculated as average change in body weight from onset to termination of therapy; format: functional; how it was run: as §1

Compound	Weight change
Cc1ccc(S(=O)(=O)NN(C)S(=O)(=O)c2ccccc2)cc1	0.8%
CN(NS(=O)(=O)c1ccc(Cl)cc1)S(=O)(=O)Cc1ccccc1	1.4%
Cc1ccc(S(=O)(=O)NN(C)S(=O)(=O)c2ccc(C)cc2)cc1	-2.7%
Cc1ccc(S(=O)(=O)NN(C)S(=O)(=O)c2ccc(Cl)cc2)cc1	-0.4%
COc1ccc(S(=O)(=O)N(C)NS(C)(=O)=O)cc1	-7.5%
Cc1ccc(S(=O)(=O)NN(C)S(=O)(=O)Cc2ccccc2)cc1	1%
CCS(=O)(=O)NN(C)S(=O)(=O)c1ccc(C)cc1	-1.1%
CN(NS(=O)(=O)c1ccc2ccccc2c1)S(=O)(=O)c1ccc(Cl)cc1	-4%
COc1ccc(S(=O)(=O)N(C)NS(=O)(=O)c2ccc(C)cc2)cc1	-14%
Cc1ccc(S(=O)(=O)N(C)NS(=O)(=O)c2ccccc2)cc1	8.5%
COc1ccc(S(=O)(=O)N(C)NS(=O)(=O)c2ccccc2)cc1	4.7%
CN(NS(=O)(=O)c1ccc(Cl)cc1)S(=O)(=O)c1ccc(Cl)cc1	4.8%
COc1ccc(S(=O)(=O)NN(C)S(=O)(=O)c2ccccc2)cc1	-5.9%
CN(NS(=O)(=O)c1ccccc1)S(=O)(=O)Cc1ccccc1	-1.5%
Cc1ccc(S(=O)(=O)N(C)NS(C)(=O)=O)cc1	-1.9%
CN(NS(=O)(=O)c1ccc(Cl)cc1)S(=O)(=O)c1ccccc1	-2.9%
CN(NS(=O)(=O)c1ccccc1)S(=O)(=O)c1ccc2ccccc2c1	5.1%

system: L1210; experiment: Antitumor activity against L1210 leukemia cells in mice, activity is expressed as optimal effective dose.; format: functional, Mus musculus
How it was run: (§3)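 Transplanted tumor in mice, given i.p. once daily for 6 consecutive days starting 24 h after implantation. Doses span 10-150 mg/kg per day as fine suspensions homogenized in a few drops of 20% aqueous Tween 80 and made up with isotonic saline. Groups of five; vehicle-injected tumor-bearing controls. %T/C = mean survival time treated/control × 100. Value is the daily dose giving maximum %T/C.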

Compound	Dose
CN(NS(=O)(=O)c1ccc2ccccc2c1)S(=O)(=O)Cc1ccccc1	50 mg/kg
Cc1ccc(S(=O)(=O)NN(C)S(=O)(=O)c2ccccc2)cc1	50 mg/kg
CN(NS(=O)(=O)c1ccc(Cl)cc1)S(=O)(=O)Cc1ccccc1	50 mg/kg
Cc1ccc(S(=O)(=O)NN(C)S(=O)(=O)c2ccc(C)cc2)cc1	50 mg/kg
Cc1ccc(S(=O)(=O)NN(C)S(=O)(=O)c2ccc(Cl)cc2)cc1	100 mg/kg
COc1ccc(S(=O)(=O)N(C)NS(C)(=O)=O)cc1	20 mg/kg
CCS(=O)(=O)NN(C)S(=O)(=O)c1ccc(OC)cc1	50 mg/kg
Cc1ccc(S(=O)(=O)NN(C)S(=O)(=O)Cc2ccccc2)cc1	100 mg/kg
CCS(=O)(=O)NN(C)S(=O)(=O)c1ccc(C)cc1	30 mg/kg
Cc1ccc(S(=O)(=O)NN(C)S(=O)(=O)c2ccc3ccccc3c2)cc1	75 mg/kg
CN(NS(=O)(=O)c1ccc2ccccc2c1)S(=O)(=O)c1ccc(Cl)cc1	100 mg/kg
COc1ccc(S(=O)(=O)N(C)NS(=O)(=O)c2ccc(C)cc2)cc1	150 mg/kg
Cc1ccc(S(=O)(=O)N(C)NS(=O)(=O)c2ccccc2)cc1	50 mg/kg
COc1ccc(S(=O)(=O)N(C)NS(=O)(=O)c2ccccc2)cc1	100 mg/kg
CN(NS(=O)(=O)c1ccc(Cl)cc1)S(=O)(=O)c1ccc(Cl)cc1	150 mg/kg
COc1ccc(S(=O)(=O)NN(C)S(=O)(=O)c2ccccc2)cc1	50 mg/kg
CN(NS(=O)(=O)c1ccccc1)S(=O)(=O)Cc1ccccc1	50 mg/kg
Cc1ccc(S(=O)(=O)N(C)NS(C)(=O)=O)cc1	30 mg/kg
CN(NS(=O)(=O)c1ccc(Cl)cc1)S(=O)(=O)c1ccccc1	50 mg/kg
CN(NS(=O)(=O)c1ccccc1)S(=O)(=O)c1ccc2ccccc2c1	100 mg/kg

organism: Mus musculus; experiment: Antitumor activity against B16 melanoma cells in mice. Activity is expressed as optimal effective dose.; format: functional; how it was run: as §3

Compound	Dose
CN(NS(=O)(=O)c1ccc2ccccc2c1)S(=O)(=O)Cc1ccccc1	50 mg/kg
Cc1ccc(S(=O)(=O)NN(C)S(=O)(=O)c2ccccc2)cc1	50 mg/kg
CN(NS(=O)(=O)c1ccc(Cl)cc1)S(=O)(=O)Cc1ccccc1	50 mg/kg
Cc1ccc(S(=O)(=O)NN(C)S(=O)(=O)c2ccc(C)cc2)cc1	150 mg/kg
Cc1ccc(S(=O)(=O)NN(C)S(=O)(=O)c2ccc(Cl)cc2)cc1	50 mg/kg
COc1ccc(S(=O)(=O)N(C)NS(C)(=O)=O)cc1	20 mg/kg
Cc1ccc(S(=O)(=O)NN(C)S(=O)(=O)Cc2ccccc2)cc1	50 mg/kg
CCS(=O)(=O)NN(C)S(=O)(=O)c1ccc(C)cc1	50 mg/kg
CN(NS(=O)(=O)c1ccc2ccccc2c1)S(=O)(=O)c1ccc(Cl)cc1	50 mg/kg
COc1ccc(S(=O)(=O)N(C)NS(=O)(=O)c2ccc(C)cc2)cc1	100 mg/kg
Cc1ccc(S(=O)(=O)N(C)NS(=O)(=O)c2ccccc2)cc1	150 mg/kg
COc1ccc(S(=O)(=O)N(C)NS(=O)(=O)c2ccccc2)cc1	100 mg/kg
CN(NS(=O)(=O)c1ccc(Cl)cc1)S(=O)(=O)c1ccc(Cl)cc1	50 mg/kg
COc1ccc(S(=O)(=O)NN(C)S(=O)(=O)c2ccccc2)cc1	50 mg/kg
CN(NS(=O)(=O)c1ccccc1)S(=O)(=O)Cc1ccccc1	50 mg/kg
Cc1ccc(S(=O)(=O)N(C)NS(C)(=O)=O)cc1	10 mg/kg
CN(NS(=O)(=O)c1ccc(Cl)cc1)S(=O)(=O)c1ccccc1	100 mg/kg
CN(NS(=O)(=O)c1ccccc1)S(=O)(=O)c1ccc2ccccc2c1	50 mg/kg

system: not listed separately; experiment: Antitumor activity against B16 melanoma cells in mice, activity is expressed as average survival time of treated/control animals x 100.; format: functional, Mus musculus; how it was run: as §2

Compound	T/C
CN(NS(=O)(=O)c1ccc2ccccc2c1)S(=O)(=O)Cc1ccccc1	179%
CN(NS(=O)(=O)c1ccc(Cl)cc1)S(=O)(=O)c1ccc(Cl)cc1	163%
